Autophagy HCS = modulators of autophagy. MEF GFP-LC3 puncta imaging; test concentration mostly 10 µM. calls only at 10 µM (by protocol). actives 0.98% (n = 190,000). AID 463193;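 active = percentage of spot-positive cells more than 3 SD above its plate mean, without a fluorescence outlier flag or 80% toxicity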;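 note: spot-positive cell cutoff set from DMSO-treated cells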
SDO1 yeast rescue = compounds rescuing growth of sdo1-depleted yeast, bone marrow failure model; S. cerevisiae sdo1-depleted JHY4D growth rescue, OD600 30 h; stronger effect = higher value; pdr5 snq2 efflux-pump mutant strain; actives 0.21% (n = 140,000); z-score at 10 µM;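 active = z-score above 3 at both the 24 hr and the 30 hr optical density reads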;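 note: z-score against mean and SD of all compound wells on the same plate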
Dynein cargo inh = dynein cargo transport inhibition; 3617.4 mouse cells, GR-EGFP nuclear translocation imaging; test concentration mostly 20 µM; stimulated with dexamethasone, 1 µM; stronger effect = lower value; z-score, hits read low; actives 0.47% (n = 220,000); AID 1381;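 active = plate z-score of nuclear minus cytoplasmic receptor signal below a set negative limit, without overly bright fluorescence or cell loss, cut at about -3.5 in these data, passing the limit was not always enough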;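 note: z-score of nuclear minus cytoplasmic ring GR-EGFP intensity difference per well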
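Buffer or medium – tet-free medium with charcoal-stripped serum · Signal – automated 10x imaging of fixed Hoechst-stained cells · Also added – dexamethasone agonist, 1.0 µM final, for 30 min · Incubation – induction 48 h, compound 1 h, agonist 30 min · Read-out – GR-EGFP nuclear translocation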
PTEN del growth = growth suppressors of cells with PTEN tumor suppressor deletion. AID 827. HCT116 PTEN-null viability, CellTiter-Glo, 60 h; stronger effect = lower value. actives 1.2% (n = 140,000). viability, % at 10 µM;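 active = viability at or below a set limit, 4 SD under the median of all tested compounds, cut at about 3.7% in these data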;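 note: PTEN knockout HCT116 line with beta catenin targeted HCT116 as companion control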
HCT116 bCat-KO = beta-catenin-lacking colon tumor cell growth suppression | HCT116 beta-catenin knockout viability, CellTiter-Glo, 60 h; stronger effect = lower value | viability, % at 10 µM | actives 1.5% (n = 140,000) | AID 818;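 active = viability at or under a set limit, the compound median less 4 SD, cut at about 6% in these data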;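 note: 0% = Hyamine 1622 control at 20 µM and 100% = untreated cell control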
An asterisk follows results filed as active; i = inactive; x = no result given; + = active, no number. An excerpt weighted towards active compounds, which were near 2.2% of everything screened.

SMILES | Autophagy HCS | SDO1 yeast rescue | Dynein cargo inh | PTEN del growth | HCT116 bCat-KO
O=C(CSc1nnc(-c2ccccc2Cl)o1)Oc1ccc(Br)cc1 | i | -0.46 | 1.1 | 0.7* | 0.9*
COc1ccc(S(=O)(=O)NCC2CCCN(Cc3ccc(C)o3)C2)cc1 (centres undefined) | i | x | 0.97 | x | x
COc1ccc2c(-c3ccccc3)cc(N3CCOCC3)nc2c1 | i | -2.1 | -0.38 | 90 | 97
CSc1nc(-c2ccco2)nn1C(=O)c1ccc(Cl)cc1 | i | 0.28 | -0.49 | 95 | 103
C=CCC(Nc1ccccc1)C12C=CC(O1)C(C(=O)OC)=C2C(=O)OC (centres undefined) | i | -1.6 | -1.7 | 1.9* | 2.3*
COc1ccc(/C=C/C(=O)Nc2ccc(OC)cc2[N+](=O)[O-])cc1 | i | 0.04 | 1.9 | 109 | 100
O=C(/C=C/c1ccccc1F)c1cccc([N+](=O)[O-])c1 | i | -1.6 | -3 | 2.6* | 3.2*
Oc1c(CN2CCCCC2)cc(COCc2ccccc2)c2cccnc12 | i | 0.83 | 0.4 | 2.2* | 1.7*
Nc1nc(Cl)cc(N2CCCC2)n1 | i | x | 0.24 | x | x
CNCc1ccccc1Sc1cccc2ccccc12 | i | -0.81 | -0.17 | 7 | 16
N#CC(C(=O)NC1CCCCC1)c1nc2ccccc2nc1N1CCN(c2ccc(F)cc2)CC1 (centres undefined) | + | -0.95 | -0.14 | 91 | 79
COc1ccc(CCNC(=O)CSc2nc3[nH]ncc3c(=O)[nH]2)cc1OC | i | x | -0.081 | x | x
c1ccc(Nc2nc(NCc3ccco3)c3ccccc3n2)cc1 | x | x | 0.51 | x | x
CCOC(=O)Nc1nc(-c2ccccc2)c(C(=O)c2ccccc2)s1 | + | -1.9 | 0.45 | 15 | 17
CCSc1nnnn1-c1ccccc1 | i | 0.09 | 0.57 | 96 | 92
CSCCC(NS(=O)(=O)c1ccc(C)c(C(=O)O)c1)C(=O)O (centres undefined) | i | x | 0.57 | x | x
COc1ccc(NC(=O)CSc2nnnn2-c2ccc(OC)cc2)cc1 | i | -0.69 | 0.29 | 93 | 94
Cc1ccsc1C1C(C#N)=C(N)OC2=C1C(=O)CCC2 (centres undefined) | + | x | 1.5 | x | x
O=C(NCc1ccccn1)c1ccc(COc2ccc(Cl)cc2)o1 | i | -0.26 | -0.95 | 6 | 4.3*
Cc1[nH]c2ccccc2c1C(=O)CSC(=S)N1CCCCC1 | i | -1.2 | 0.84 | 91 | 91
CC(C(=O)Nc1nc2ccccc2s1)n1cc([N+](=O)[O-])cn1 (centres undefined) | i | x | 1 | x | x
Cc1ccc(NC(=O)CSc2nc3ccccc3c(=O)n2CCCC(=O)N2CCCC2)cc1 | i | -0.55 | 0.81 | 39 | 36
Cn1cc(S(=O)(=O)N2CCN(c3cccc(Cl)c3)CC2)c(=O)n(C)c1=O | x | x | 0.88 | x | x
Cc1ccc(NC(=O)COC(=O)/C(=C/c2cccs2)c2cccs2)cc1S(=O)(=O)N(C)C | i | -0.88 | 0.11 | 59 | 60
CCN(C(=O)C1CCN(S(=O)(=O)c2ccc3c(c2)oc(=O)n3C)CC1)c1cccc(C)c1 | i | 0.12 | -0.45 | 97 | 94
SMILES | Autophagy HCS | SDO1 yeast rescue | Dynein cargo inh | PTEN del growth | HCT116 bCat-KO
O=c1c2ccccc2sn1-c1cc(S(=O)(=O)N2CCOCC2)ccc1N1CCOCC1 | i | 0.76 | -6.5* | 39 | 92
Cc1cc(NS(=O)(=O)c2ccc(NC(=O)c3ccco3)cc2)nc(C)n1 | i | 1.8 | 0.21 | 87 | 88
O=C(/C=C/c1ccco1)Nc1scc(-c2ccccc2)c1C(=O)O | x | x | 3.4 | x | x
CCc1ccc(/C(C)=N\Nc2ccc([N+](=O)[O-])cc2)cc1 | + | -0.06 | -0.25 | 86 | 88
C/C(=N\NC(=O)c1ccc(Cl)c(Cl)c1)c1ccc(Br)s1 | i | -0.34 | -0.9 | 3.6* | 6.1*
Oc1ccc(CN2CCC(Cc3ccccc3)CC2)c2cccnc12 | i | x | -3 | x | x
COCCN(C(=O)C1CCCC1)c1c(N)n(Cc2ccccc2)c(=O)[nH]c1=O | i | x | -0.84 | x | x
O=C(Cn1cnc2c(nnn2Cc2ccccc2F)c1=O)NCC1CCCO1 (centres undefined) | + | 2 | -0.98 | 99 | 103
O=C(O)CC/C(=N\Nc1ccc([N+](=O)[O-])cc1S(=O)(=O)N1CCOCC1)c1cccs1 | x | x | 0.79 | x | x
Nc1c(C(=O)NCCN2CCOCC2)c2nc3ccccc3nc2n1CCc1ccccc1F | + | -1.9 | 2.1 | 3.8* | 3.6*
O=C1C(=Cc2cccn2-c2ccc(O)cc2)C(=O)c2ccccc21 | + | 0.36 | 1.4 | 81 | 71
O=c1c2ccccc2nc2c3ccccc3c(NCCN3CCOCC3)nn12 | + | 0.67 | 0.37 | 2.5* | 1.9*
CC1=C(C#N)C(C(F)(F)F)(C(F)(F)F)N=C(c2ccco2)N1 | i | 0.33 | -0.21 | 89 | 84
CSc1ccc2c(c1)N(CCC1CCCCN1C)c1ccccc1S2 (centres undefined) | i | -2 | 4 | 1.4* | 1.2*
N#Cc1ccc(/C=C/C(=O)c2ccco2)cc1 | i | 0 | -1.8 | 1.6* | 2.3*
COc1ccc(/C=C/C(=O)c2cc(F)ccc2OC(=O)c2ccccc2C)cc1OC | i | -1.2 | -2 | 2.1* | 2.2*
O=C(N/N=C/c1ccc(Cl)cc1)c1sccc1OCc1ccc(F)cc1 | i | -1.1 | x | 6 | 6.0*
COc1ccccc1NC(=O)CSc1nc2ccccc2cc1Cc1ccccc1 | i | -0.05 | 0.16 | 70 | 69
O=C(O)c1ccc(Cl)c(S(=O)(=O)Nc2ccc3cn[nH]c3c2)c1 | i | x | -0.64 | x | x
O=[N+]([O-])c1cc(Oc2cccnc2)cc([N+](=O)[O-])c1 | + | 0.05 | 1.6 | 97 | 89
COCCNC(=O)/C(C#N)=c1\s/c(=C\c2ccccc2OC(F)F)c(=O)n1Cc1ccccc1 | + | x | -0.33 | x | x
COc1ccc(/C=C(/C(=O)c2ccc(Cl)cc2Cl)n2cncn2)cc1 | i | -0.94 | -0.17 | 82 | 83
O=C(Cn1c2ccccc2c(=O)c2ccccc21)N/N=C/c1cc([N+](=O)[O-])ccc1N1CCCCCC1 | + | 1.1 | -1.2 | 10 | 11
COc1ccc(/C=C/C(=O)c2ccc(NC(=O)c3cccs3)cc2)cc1OC | i | -1.9 | 0.22 | 1.8* | 1.4*
Cc1csc(NC(=O)C2CCCN2C(=O)Oc2ccccc2)n1 (centres undefined) | i | 0.88 | -0.71 | 105 | 78
Cc1cc2c(cc(C(=O)OCC(=O)NCc3cccs3)n2C(C)C)o1 | + | -2.2 | -0.34 | 18 | 12
COc1cc(-c2nnc3sc(-c4cccs4)nn23)cc(OC)c1OC | i | -0.22 | -0.34 | 3.0* | 4.0*
O=[N+]([O-])c1ccc(N2CCCCC2)cc1NCCOc1ccccc1 | i | -0.86 | 0.68 | 93 | 95
N#C/C(C(=O)Oc1ccccc1)=C1/Nc2ccccc2-c2ccccc21 | + | 0.05 | 0.67 | 73 | 57

Assay outcomes: PubChem, several laboratories
